The source of these data is PubChem BioAssay AID602301 (The Scripps Research Institute Molecular Screening Center, 2012).

The source made the active and inactive calls.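 Rule for the calls: active = inhibition of at least 50%; inactive = inhibition below 50%.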

The assay concerns Abhydrolase domain-containing protein 11 (ABHD11), Mus musculus. Nature of the assay: mouse ABHD11 activity inhibitors in proteome – biochemical, competitive gel ABPP, set 1, selectivity assay for DAGLb inhibitor project, late-stage follow-up (AID 602301). The note with it: Recombinant ABHD11 in HEK293T proteome, gel ABPP FP-Rh; at 10 µM; hits give high values. In short, it runs like this:
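System: recombinant mouse ABHD11 spiked into HEK293T membrane proteome overexpressing mouse DAGLb; Quantity: 0.050 µM ABHD11 in 0.3 mg/mL proteome; Times: 30 min compound plus 30 min probe, 37 °C; Technique: SDS-PAGE in-gel fluorescence, band IOD; Measure: percent inhibition of ABHD11 band, background-corrected, relative to DMSO control.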
`O=C(N(CCc1ccccc1)Cc1ccco1)n1cc(-c2ccc(OC(F)(F)F)cc2)nn1`: the inhibition is 15% (inactive).

For `O=C(N1CCCCC1Cc1ccccc1)n1cc(-c2ccc(-c3ccccc3OC(F)(F)F)cc2)nn1` (stereo not given), the inhibition is 20% (inactive). As for `O=C(N1CCCCC1Cc1ccccc1)n1cc(-c2ccc(-c3ccccc3Cl)cc2)nn1` (stereo not given), the inhibition was 50%. To `O=C(c1ccc(-c2ccc(-c3cn(C(=O)N4CCCCC4Cc4ccccc4)nn3)cc2)cc1)N1CCCCC1` (stereo not given) belongs 20% (inactive); to `O=C(N1CCCCC1Cc1ccccc1)n1cc(-c2ccc(-c3cccc(CO)c3)cc2)nn1` (stereo not given), 20% (inactive).

Turning to `O=C(N1CCCCC1Cc1ccccc1)n1cc(-c2ccc(-c3ccc(OC(F)(F)F)cc3)cc2)nn1` (stereo not given), the inhibition was 20% (inactive). Regarding `COc1ccccc1-c1ccc(-c2cn(C(=O)N3CCCCC3Cc3ccccc3)nn2)cc1` (stereo not given), the inhibition was 10% (inactive). To `O=C(N1CCCCC1Cc1ccccc1)n1cc(-c2ccc(Br)cc2)nn1` (stereo not given) belongs 90%; to `O=C(N1CCCCC1Cc1ccccc1)n1cc(-c2ccc(-c3ccccc3CO)cc2)nn1` (stereo not given), 20% (inactive); to `CC(C)CN(CCc1ccccc1)C(=O)n1cc(-c2ccc(OC(F)(F)F)cc2)nn1`, 10% (inactive). To `O=C(N1CCCCC1Cc1ccccc1)n1cc(-c2cc(F)cc(F)c2)nn1` (stereo not given) belongs 95%; to `Cc1ccccc1-c1ccc(-c2cn(C(=O)N3CCCCC3Cc3ccccc3)nn2)cc1` (stereo not given), 60%. To `O=C(N1CCCCC1Cc1ccccc1)n1cc(-c2ccc(-c3ccoc3)cc2)nn1` (stereo not given) belongs 30% (inactive); to `O=C(N1CCCCC1Cc1ccccc1)n1cc(-c2ccc(-c3ccc(C(F)(F)F)cc3)cc2)nn1` (stereo not given), 30% (inactive).

In the case of `O=C(c1ccc(-c2cn(C(=O)N3CCCCC3Cc3ccccc3)nn2)cc1)N1CCCCC1` (stereo not given), the inhibition is 10% (inactive). To `O=C(N1CCCCC1Cc1ccccc1)n1cc(-c2ccc(OC(F)(F)F)cc2)nn1` (stereo not given) belongs 50%. With `O=C(N1CCCCC1Cc1ccccc1)n1cc(-c2ccc(-c3ccc4c(c3)OCO4)cc2)nn1` (stereo not given), the inhibition was 10% (inactive).

Regarding `O=C(N1CCCCC1Cc1ccccc1)n1cc(-c2ccc(-c3ccccc3)cc2)nn1` (stereo not given), the inhibition was 0% (inactive). To `O=C(N1CCCCC1Cc1ccccc1)n1cc(-c2ccc(-c3cccc(C(F)(F)F)c3)cc2)nn1` (stereo not given) belongs 10% (inactive); to `O=C(N1CCCCC1Cc1ccccc1)n1ncc(-c2ccc(OC(F)(F)F)cc2)n1` (stereo not given), 10% (inactive); to `O=C(N1CCCCC1Cc1ccccc1)n1ncc(C(O)(c2ccccc2)c2ccccc2)n1` (stereo not given), 95%. To `O=C(N1CCCCC1Cc1ccccc1)n1cc(-c2ccc(-c3ccccc3C(F)(F)F)cc2)nn1` (stereo not given) belongs 10% (inactive). To `O=C(N1CCCCC1Cc1ccccc1)n1cc(-c2cccc(-c3ccccc3)c2)nn1` (stereo not given) belongs 80%; to `CC(C)(C)OC(=O)NCCCCCN(CCc1ccccc1)C(=O)n1cc(-c2ccc(OC(F)(F)F)cc2)nn1`, 0% (inactive); to `O=C(N1CCCCC1Cc1ccccc1)n1cc(-c2ccccc2-c2ccccc2)nn1` (stereo not given), 95%.

By inhibition is commonly meant the drop in the measured response relative to a control, in per cent.
